SIRT5 block: sirtuin-5 (human) deacylase inhibition; Purified SirT5, succinyl-peptide AMC, trypsin-coupled fluorescence; inhibition, % at 15 µM; hit rate 1.1% among 330,000; in the data active = inhibition above about 15%; inconclusive = no clear call, values can overlap the other calls
Target sequence (Q9NXA8 whole entry, looked up): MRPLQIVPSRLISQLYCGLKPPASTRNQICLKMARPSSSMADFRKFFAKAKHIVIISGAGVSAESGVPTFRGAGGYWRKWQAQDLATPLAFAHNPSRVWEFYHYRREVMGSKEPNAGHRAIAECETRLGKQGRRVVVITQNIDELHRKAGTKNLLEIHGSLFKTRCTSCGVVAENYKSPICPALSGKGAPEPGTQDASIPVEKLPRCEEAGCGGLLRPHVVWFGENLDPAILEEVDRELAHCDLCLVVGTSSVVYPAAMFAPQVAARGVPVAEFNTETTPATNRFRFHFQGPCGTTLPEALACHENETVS
C2C12 statin: suppressors of simvastatin-induced myotoxicity in C2C12 myotubes; ATP luminescence, 48 h; scaled: DMSO 0, geranylgeraniol control 100; rescue of ATP level, % at 7.49 µM; hit rate 0.78% among 330,000; AID 602340;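 active = mean ATP rescue above about 67%, or every replicate alone reaching that limit, limit read from the data, passing the limit was not always enough; inconclusive = no clear call, values can overlap the other calls; inactive = mean under the limit and some replicate under it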;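 note: myotubes were challenged with 10 µM simvastatin during compound exposure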
DENV2 CPE: inhibitors of DENV2 cytopathic effect | DENV2-infected cells, cytopathic effect rescue, plate reader | CPE inhibition, % at 9.99 µM | hit rate 1.7% among 350,000; in the data active = CPE inhibition above about 20%, passing the limit was not always enough; inconclusive = no clear call, values can overlap the other calls; tested in BHK-21 cells;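 note: 0% = median of neutral control wells and 100% = median of positive control wells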
S100A4 inh HTS: S100A4-myosin IIA interaction inhibition; P26447; S100A4/TAMRA-MyoIIA peptide fluorescence polarization; inhibition, % at 10.7 µM; hit rate 0.14% among 360,000; AID 652163;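 active = mean inhibition of at least 70% across replicates, with every replicate also reaching that level; inconclusive = mean inhibition reaches 70% but some replicates fall short; inactive = mean inhibition below 70%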
Target sequence (P26447 whole entry, looked up): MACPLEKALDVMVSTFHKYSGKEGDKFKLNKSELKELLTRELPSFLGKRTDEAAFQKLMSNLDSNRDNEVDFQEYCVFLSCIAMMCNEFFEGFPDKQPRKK
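assay system = human S100A4 monomer with TAMRA-labelled myosin IIA peptide | also added = labelled myosin peptide probe, 5 nM | incubation = 5 min between mix addition and reading | control set = DMSO and TFP controls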
PGC1a acetyl inh: lowers PGC1a acetylation signal in U2OS cells. inhibition, % at 15.6 µM. hit rate 0.17% among 350,000. AlphaScreen anti-acetyl-lysine; with virally co-expressed GCN5 acetyltransferase;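 active = every replicate shows inhibition of at least 40%; inconclusive = mean inhibition at least 40% but some replicate below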;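 note: 0% = neutral control wells and 100% = positive control wells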
Starred values were filed as active, the others as inactive; ? = inconclusive; nt = no result given; ! = not confirmed by another sample. The list is not random: actives were taken first. Their share in the collection is about 2.9%.

SMILES	SIRT5 block	C2C12 statin	DENV2 CPE	S100A4 inh HTS	PGC1a acetyl inh
O=C(NCC(c1ccco1)N1CCCC1)c1ccc(Cl)cc1 (stereo unspecified)	nt	92*	nt	nt	5
O=C(c1cccc(F)c1)N1CC2(C1)[C@H](c1ccccc1)[C@H](CO)N2C(=O)C1CCCCC1	4	nt	-9	-10	3
O=C(O)C[C@@H]1CC[C@@H](NC(=O)c2ccncc2)[C@H](CO)O1	-1	1	3	7	10
C[C@H]1CN([C@@H](C)CO)C(=O)CCCn2cc(nn2)CO[C@H]1CN(C)C(=O)Nc1ccc(N2CCCCC2)cc1	9	-1	-1	-29	0
COc1ccc(NC(=O)N(C)C[C@@H]2Oc3ccc(NC(=O)Nc4ccc(C(F)(F)F)cc4)cc3CC(=O)N([C@H](C)CO)C[C@@H]2C)cc1	1	42	53*	-12	-1
C[C@@H]1CN([C@@H](C)CO)C(=O)c2cc(NC(=O)CCC(F)(F)F)ccc2O[C@@H]1CN(C)C(=O)Nc1ccc2c(c1)OCO2	-1	-6	31*	-2	-8
C[C@H](CO)N1C[C@H](C)[C@H](CN(C)C(=O)Nc2ccc(F)cc2)Oc2c(NC(=O)Nc3cccc4ccccc34)cccc2C1=O	2	-49	42*	-7	2
Nc1c(-c2ccccc2)nc2ncccn12	0	nt	28*	-12	nt
O=C(OCC(=O)N1CCCC1)c1cc(Br)ccc1Cl	18*	nt	nt	-2	-4
C[n+]1cccc(CNC(=O)/C=N/O)c1	nt	112*	nt	nt	?
C[C@H](CO)N1C[C@H](C)[C@@H](CN(C)Cc2ccc(C(F)(F)F)cc2)OCCCC[C@H](C)Oc2ccc(NS(=O)(=O)c3cccs3)cc2C1=O	21*	-62	4	37	-13
COc1cccc(-c2cnc3c(c2)C(=O)N([C@H](C)CO)C[C@@H](C)[C@H](CN(C)Cc2ccccc2)O3)c1	1	37	27*	10	-11
CO[C@@H]1CC[C@H]2CCOc3ccc(C#N)cc3C(=O)N(C)C[C@@H](OC)[C@@H](C)C(=O)N(C)C[C@@H]1O2	-1	12	-2	14	nt
CCO[C@H]1OC(C(=O)Nc2ccccc2)=C[C@@H](c2coc3ccccc3c2=O)[C@@H]1CCCO	5	2	23*!	14	-13
COCC(=O)N1C[C@H]2[C@@H](c3ccccc31)[C@H](CO)N2C(=O)c1ccccc1F	0	9	-7	0	3
O=C(/C=C/c1ccc(F)cc1)c1cc(Br)ccc1O	16*	nt	3	-2	4
O=S(=O)(c1ccccc1F)N1CC[C@H]2[C@H](CO)Nc3ccc(-c4ccccc4F)cc3[C@H]21	9	-9	17	-5	-2
Cc1c(C2Nc3ccccc3C2C)[nH]c2ccccc12 (stereo unspecified)	nt	nt	?	-7	nt
C[C@H](CO)N1C[C@H](C)[C@@H](CN(C)CC2CC2)Oc2cc(-c3ccccc3)ccc2S1(=O)=O	5	-18	-2	-11	1
CC(C)c1ccc(NC(=O)[C@H](NC(=O)[C@@H]2Cc3ccccc3CN2)c2ccccc2)cc1	-3	nt	57*	-15	nt
COc1ccc(NC(=O)Nc2ccc3c(c2)C(=O)N([C@H](C)CO)C[C@H](C)[C@H](CN(C)C(=O)Nc2ccc(C(F)(F)F)cc2)OCCCC[C@H](C)O3)cc1	3	nt	48*	4	-24
C[C@H](CO)N1C[C@H](C)[C@@H](CN(C)S(=O)(=O)c2cn(C)cn2)Oc2ccc(NC(=O)C3CC3)cc2CC1=O	16*	-36	-8	1	7
C[C@@H]1CN([C@H](C)CO)C(=O)c2cccc(NS(C)(=O)=O)c2O[C@@H]1CN(C)CC1CC1	4	-27	-10	126*	1
O=C(O)CCNC(=O)OCC1c2ccccc2-c2ccccc21	-5	3	-3	2	3
COCC(=O)Nc1ccc2c(c1)C(=O)N(C)[C@@H]1CC[C@@H](CC(=O)NCc3ccccc3)O[C@@H]1CO2	-3	-10	1	6	-3
SMILES	SIRT5 block	C2C12 statin	DENV2 CPE	S100A4 inh HTS	PGC1a acetyl inh
C=CCn1c(COc2ccc(Cl)cc2)nnc1SCC(=O)c1c(N)n(C)c(=O)n(C)c1=O	-1	101*	3	2	-11
O=C(NC1CCCC1)N[C@H]1CC[C@H](CC(=O)N2CCOCC2)O[C@H]1CO	12	3	-13	2	8
CNC(=O)C[C@@H]1CC[C@@H]2[C@H](COc3ccc(NC(=O)c4ccc(F)c(F)c4)cc3C(=O)N2C)O1	0	2	97*	-2	1
CCCCCC(=O)N1C[C@@H](n2cc(C3CC3)nn2)[C@H](O)C[C@@H]1c1ccccc1	-7	-14	25*	-1	-2
CS(=O)c1ccccc1O (stereo unspecified)	-1	nt	10	0	nt
O=C(Cc1ccccc1)NCC(=O)N/N=C/c1ccc([N+](=O)[O-])s1	0	163*	-2	-2	-9
COc1ccccc1CNC(=O)CSc1ccsc1[N+](=O)[O-]	-3	nt	-3	-16	nt
COc1ccc(NC(=O)Nc2ccc3c(c2)OC[C@@H](C)NC[C@H](C)[C@H](OC)CN(C)C3=O)cc1	-1	nt	22*	-5	10
CC(Oc1ccccc1Cl)C(=O)N1CCOCC1 (stereo unspecified)	0	nt	107*	0	nt
O=C(CN1CCOCC1)NCC[C@H]1CC[C@@H](NC(=O)Nc2ccc(F)cc2)[C@@H](CO)O1	4	5	-5	-1	9
COc1ccc(S(=O)(=O)Nc2ccc3c(c2)[C@@H]2C[C@@H](CC(=O)NCC4CC4)O[C@H](CO)[C@@H]2O3)cc1	4	-2	-1	-12	-1
COC(=O)c1ccc(CN2C(=O)[C@]3(OCCC=C[C@H]3C)c3ccccc32)cc1	0	nt	-2	12	nt
CO[C@@H]1CN(C)C(=O)c2cc(NC(C)=O)ccc2OC[C@H](C)N(Cc2nccs2)C[C@@H]1C	-1	3	59*	12	2
COCC#Cc1ccc2c(c1)O[C@@H](CN(C)S(=O)(=O)c1ccc(OC)cc1)[C@H](C)CN([C@@H](C)CO)S2(=O)=O	5	-35	-6	-1	-1

High-throughput results deposited in PubChem by Broad Institute.
